# What was measured:
# [1] = target: T1, Tyrosinase (Mus musculus) (UniProt P11344); assay: Inhibition of tyrosinase in mouse B16F10 cells assessed as remaining melanin production at 50 uM relative to control; conditions: B16-F10
# T1 sequence (whole entry): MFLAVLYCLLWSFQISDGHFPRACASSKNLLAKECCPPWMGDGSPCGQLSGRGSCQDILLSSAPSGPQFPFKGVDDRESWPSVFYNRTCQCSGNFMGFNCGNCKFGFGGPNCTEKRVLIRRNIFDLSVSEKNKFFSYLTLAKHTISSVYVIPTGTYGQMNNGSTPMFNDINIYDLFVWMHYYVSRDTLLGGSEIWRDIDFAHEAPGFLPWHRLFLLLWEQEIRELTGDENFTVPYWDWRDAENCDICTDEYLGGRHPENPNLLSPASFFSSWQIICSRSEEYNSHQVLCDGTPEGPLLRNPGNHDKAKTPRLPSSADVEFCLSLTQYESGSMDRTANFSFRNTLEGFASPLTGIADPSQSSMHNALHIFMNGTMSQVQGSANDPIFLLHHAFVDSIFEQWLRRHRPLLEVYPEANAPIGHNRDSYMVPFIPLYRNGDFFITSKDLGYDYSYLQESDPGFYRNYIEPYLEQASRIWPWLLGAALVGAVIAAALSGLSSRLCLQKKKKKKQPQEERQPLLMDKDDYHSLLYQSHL
# [2] = target: T1, Tyrosinase (Mus musculus); assay: Inhibition of tyrosinase in mouse B16F10 cell lysates using DOPA as substrate relative to control; type: cell-free; design: concentration or dose not given beside the values; conditions: B16-F10, concentration not given here
# [3] = target: T1, Tyrosinase (Mus musculus); assay: Inhibition of tyrosinase in mouse B16F10 cells assessed as remaining melanin production at 20 uM relative to control; conditions: B16-F10
# [4] = Cytotoxicity against mouse B16F10 cells assessed as cell survival at 50 uM after 48 hrs by MTT assay; type: cell-based, B16-F10; conditions: read-out: Survival
# [5] = target: T2, Tyrosinase (Agaricus bisporus, UniProt O42713); assay: Inhibition of mushroom tyrosinase using L-tyrosine as substrate
# T2 sequence (O42713 whole entry): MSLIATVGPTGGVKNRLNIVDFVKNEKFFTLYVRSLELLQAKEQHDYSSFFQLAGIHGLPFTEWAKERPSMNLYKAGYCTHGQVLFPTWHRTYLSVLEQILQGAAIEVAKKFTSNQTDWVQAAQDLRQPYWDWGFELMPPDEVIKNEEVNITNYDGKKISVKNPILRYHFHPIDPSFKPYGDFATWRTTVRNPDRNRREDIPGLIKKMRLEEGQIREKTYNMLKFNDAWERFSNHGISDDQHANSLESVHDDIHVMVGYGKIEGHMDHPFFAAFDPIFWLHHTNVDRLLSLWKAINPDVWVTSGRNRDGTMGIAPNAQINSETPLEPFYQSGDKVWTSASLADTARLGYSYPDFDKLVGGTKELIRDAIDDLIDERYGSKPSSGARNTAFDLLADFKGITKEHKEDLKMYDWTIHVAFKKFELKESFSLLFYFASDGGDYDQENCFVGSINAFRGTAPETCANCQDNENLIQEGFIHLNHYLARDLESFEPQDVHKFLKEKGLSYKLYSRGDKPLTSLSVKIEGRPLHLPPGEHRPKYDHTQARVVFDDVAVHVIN
# [6] = target: T1, Tyrosinase (Mus musculus); assay: Inhibition of tyrosinase in mouse B16F10 cells assessed as remaining melanin production at 10 uM relative to control; conditions: B16-F10
# [7] = target: T3, Tyrosinase (Agaricus bisporus) (UniProt O42713); assay: Non-competitive inhibition of mushroom tyrosinase using L-tyrosine as substrate by Lineweaver-Burk plots analysis
# T3 sequence (whole entry): T2 sequence (O42713 whole entry)
# How it was run: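 Absorbance at 475 nm read at 30 °C in PBS with 5% DMSO. Global nonlinear Michaelis–Menten fitting over four inhibition models gave Vmax, Km, Kic and Kiu, with the model chosen by minimal χ2.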
# [8] = target: T3, Tyrosinase (Agaricus bisporus); assay: Binding affinity to mushroom tyrosinase assessed as fluorescence quenching
# [9] = target: T2, Tyrosinase; assay: Competitive inhibition of mushroom tyrosinase using L-tyrosine as substrate by Lineweaver-Burk plots analysis
# How it was run: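 Global nonlinear Michaelis–Menten fitting over four inhibition models gave Vmax, Km, Kic and Kiu, with the model chosen by minimal χ2.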
Compound,residual activity [1] [%],inhibition [2] [%],residual activity [3] [%],"viability at 48 h, 50 µM [4] [%]",IC50 [5] [µM],residual activity [6] [%],Kic [7] [µM],KSV [8] [×10³ /M],Ki [9] [µM]
CCCc1cc(C(N)=S)ccn1 [PROTIONAMIDE],100,84,103,121,4.5,105,2.4,10.2,–
NC(=S)Nc1ccccc1 [PHENYLTHIOUREA],54,27,55,106,–,63,–,2.4,–
CCc1cc(C(N)=S)ccn1 [ETHIONAMIDE],104,88,104,106,4,107,1.9,9.5,–
NC(=S)c1cccnc1,106,83,104,108,7.5,109,4.3,8.5,–
NNC(=O)c1ccncc1 [ISONIAZID],102,97,100,103,> 1000,104,–,1.7,–
NC(=S)c1ccncc1,104,93,103,110,43.8,106,22.3,7.5,–
CC(=O)Nc1ccccc1 [ACETANILIDE],102,99,103,116,> 1000,105,–,1,–
CC(=S)Nc1ccccc1,57,42,75,116,4.1,91,–,8.3,1.2
NC(=S)c1ccccc1,63,72,93,117,2.8,103,0.7,9.2,–
NC(=S)c1ccccn1,56,78,80,105,14.4,98,2.7,9,–
